Experimental data of several laboratories.
Compare with care: the assays were run in different laboratories.
Method: competition with immobilised ligand
RPS6KA1 N-terminal kinase domain: Ribosomal protein S6 kinase alpha-1, N-terminal kinase domain (RPS6KA1, Homo sapiens, UniProt Q15418)
RPS6KA1 C-terminal kinase domain: Ribosomal protein S6 kinase alpha-1, C-terminal kinase domain (RPS6KA1, Homo sapiens, UniProt Q15418)

target | test | setting | remaining binding [%] | SMILES
RPS6KA1 N-terminal kinase domain | cell-free assay | 1 µM | 100 | O=C(NCc1ncc(C(F)(F)F)cc1Cl)c1ccc2c(c1)C1(CCS(=O)(=O)CC1)[C@H](C1CC1)N2S(=O)(=O)c1ccc(F)cc1
RPS6KA1 C-terminal kinase domain | binding | 1 µM | 83 | COc1cnc(Nc2cccc(S(N)(=O)=O)c2)nc1N1CCN(c2ccccc2)CC1
RPS6KA1 C-terminal kinase domain | cell-free assay | 1 µM | 98 | CN(C)c1ncnc(-c2ccc3nc(Nc4cc(CN5CCN(C(=O)CC(F)(F)F)CC5)ccn4)[nH]c3c2)c1Cl
RPS6KA1 N-terminal kinase domain | binding | 1 µM | 93 | O=C(NCC1CCOCC1)c1n[nH]cc1NC(=O)c1c(F)cccc1F
RPS6KA1 N-terminal kinase domain | binding | 0.1 µM | 96 | C[C@@H](c1ccc(-n2cnc3c(N)ncnc32)cc1)N1CCc2nn(C)c(Cc3ccccc3)c2C1=O
RPS6KA1 N-terminal kinase domain | binding | 1 µM | 55 | O=C(NCCCN1CCOCC1)c1ccc(Nc2ncc(Cl)c(-c3ccc(Cl)s3)n2)cc1
RPS6KA1 N-terminal kinase domain | binding | 5 µM | 63 | FC(F)(F)Oc1cccc(-c2cnc3ccc(-c4ccncc4)nn23)c1
RPS6KA1 N-terminal kinase domain | binding | 1 µM | 87 | O=C(NCCCN1CCOCC1)c1ccc(Nc2nccc(-c3cc4ccccc4s3)n2)cc1
RPS6KA1 N-terminal kinase domain | cell-free assay | 0.1 µM | 100 | O=C(NCCCC1CCCCC1)c1ccc(CNC(=O)c2cnn(-c3ccccc3)c2C(F)(F)F)cc1
RPS6KA1 N-terminal kinase domain | binding | 10 µM | 9.9 | c1cncc(-c2cccc(Nc3nccc(NC4CCCCC4)n3)c2)c1
RPS6KA1 C-terminal kinase domain | binding | 1 µM | 100 | CN(c1nccc(-c2cnn3ncccc23)n1)C1CC1
RPS6KA1 N-terminal kinase domain | cell-free assay | 0.1 µM | 97 | C[C@@H]1CN(c2cc(-c3n[nH]c4ccc(OC5(C)CC5)cc34)ncn2)C[C@H](C)O1
RPS6KA1 N-terminal kinase domain | binding | 1 µM | 91 | CCN1CCN(Cc2ccc(C(=O)Nc3ccc(C)c(Oc4ccc5c(c4)CC(=O)N5)c3)cc2C(F)(F)F)CC1
RPS6KA1 C-terminal kinase domain | binding | 1 µM | 100 | C=CC(=O)N1CCC(C(=O)NCC(=O)N2CCN(c3nc(-c4cnc(N)nc4C(F)F)nc(N4CCOCC4)n3)CC2)CC1
RPS6KA1 N-terminal kinase domain | binding | 1 µM | 100 | F[C@@H]1CCN(c2nccc(-c3cnn4ncccc34)n2)C1
RPS6KA1 N-terminal kinase domain | binding | 1 µM | 100 | O=C(c1ccc(Nc2nccc(-c3cc4ccccc4s3)n2)cc1)N1CCC(N2CCCC2)CC1

target | test | setting | remaining binding [%] | SMILES
RPS6KA1 N-terminal kinase domain | binding | 1 µM | 100 | O=C(Nc1c[nH]nc1C(=O)NC1CCNCC1)c1cc(F)cc(F)c1
RPS6KA1 N-terminal kinase domain | binding | 1 µM | 63 | O=C(c1ccc(Nc2ncc(Cl)c(-c3cc4ccccc4s3)n2)cc1)N1CCC(N2CCCC2)CC1
RPS6KA1 N-terminal kinase domain | binding | 1 µM | 100 | CNC(=O)[C@@H]1CC[C@@H](n2c(-c3ccc4cnccc4c3)nc3ccc(C(=O)NCc4cccc(C(N)=O)c4)cc32)C1
RPS6KA1 C-terminal kinase domain | cell-free assay | 1 µM | 99 | CO[C@@H](C)c1c(Nc2ccc([C@@H](N(C)C(=O)C3CCS(=O)(=O)CC3)C(F)(F)F)cc2)cnc2cc(Cl)nn12
RPS6KA1 N-terminal kinase domain | binding | 1 µM | 100 | CN(CCCC(F)(F)F)c1nccc(-c2cnn3ncccc23)n1
RPS6KA1 C-terminal kinase domain | cell-free assay | 1 µM | 92 | O=C(Nc1cccnn1)N1CC(C/C=C/c2cncc(Oc3ccc(C(F)(F)F)cn3)n2)C1
RPS6KA1 N-terminal kinase domain | binding | 1 µM | 100 | COc1cnc(Nc2cccc(S(N)(=O)=O)c2)nc1N1CCN(c2ccccc2)C(=O)C1
RPS6KA1 N-terminal kinase domain | binding | 1 µM | 100 | CN(C)c1ncc(F)c(-c2cnn3ncccc23)n1
RPS6KA1 C-terminal kinase domain | binding | 1 µM | 72 | O=C(c1ccc(Nc2ncc(Cl)c(-c3ccc(Cl)s3)n2)cc1)N1CCC(N2CCCC2)CC1
RPS6KA1 C-terminal kinase domain | cell-free assay | 5 µM | 49 | COc1ncc2cc3ccccc3nc2c1C#N
RPS6KA1 N-terminal kinase domain | binding | 1 µM | 100 | N[C@@H]1CCN(c2nccc(-c3cnn4ncccc34)n2)C1
RPS6KA1 C-terminal kinase domain | binding | 1 µM | 86 | Nc1ncc2c(n1)-c1c([nH]c3ccc(C#CC4CC4)cc13)CCCC2
RPS6KA1 N-terminal kinase domain | cell-free assay | 1 µM | 100 | CCS(=O)(=O)c1cc2cc(C[C@@](O)(CC(C)(C)c3ccc(F)cc3C(N)=O)C(F)(F)F)[nH]c2cn1
RPS6KA1 C-terminal kinase domain | binding | 1 µM | 47 | C[C@@H]1CCN(c2nccc(-c3cnn4ncccc34)n2)C1
RPS6KA1 C-terminal kinase domain | cell-free assay | 1 µM | 88 | CC(=O)c1c(NS(C)(=O)=O)c2cc(-c3ccc(Cl)cc3)c(-c3ccc(Cl)cc3Cl)nc2n(C)c1=O
RPS6KA1 N-terminal kinase domain | binding | 1 µM | 100 | Cc1cnn2ncc(-c3ccnc(N(C)C)n3)c2c1
